Compound activity from PubChem.
Hits are enriched below; roughly 3.5% of the tested compounds scored in any of these assays.
RGS4 inh – inhibitors of human RGS4. AID 463165. HEK293 M3R/RGS4 inducible, Fluo-4 calcium flux; stronger effect = higher value; triggered by carbachol at its EC20. 0.45% of 310,000 active. P49798. B-score at 10 µM;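 active = B-score, a plate-corrected calcium signal, over three deviations above library mean, with baseline fluorescence within five deviations of library mean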;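 also: RGS4 expression induced by doxycycline in cells with stable M3 receptor; B-score is computed from the integrated fluorescence ratio over baseline after carbachol; higher B-score means a larger calcium signal and so more RGS4 inhibition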
MrgX1 ag – activates human MrgX1 receptor signaling | AID 588627 | Q96LB2 | MrgX1-HEK293 cells, Fluo-4 calcium fluorescence, agonist mode; stronger effect = higher value | 0.44% of 310,000 active | B-score at 10 µM;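 active = calcium response B-score plate-corrected fluorescence ratio at least 3 library SD, with starting fluorescence B-score inside 5 SD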
Target sequence (Q96LB2 whole entry, looked up): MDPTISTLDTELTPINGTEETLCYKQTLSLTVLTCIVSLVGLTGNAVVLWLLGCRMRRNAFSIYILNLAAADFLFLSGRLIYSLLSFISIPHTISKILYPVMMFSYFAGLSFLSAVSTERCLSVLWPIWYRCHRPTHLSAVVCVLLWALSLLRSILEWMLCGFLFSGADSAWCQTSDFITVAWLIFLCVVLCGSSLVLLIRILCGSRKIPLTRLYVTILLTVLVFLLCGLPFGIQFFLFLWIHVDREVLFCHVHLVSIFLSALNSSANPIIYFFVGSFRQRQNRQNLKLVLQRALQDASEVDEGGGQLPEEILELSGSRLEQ
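System – MrgX1-expressing HEK293 cells · Incubation – cells plated overnight, dye loaded 0.5 h 37 °C, 0.5 h room temperature · Technique – kinetic Fluo-4 NW fluorescence of intracellular calcium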
MrgX1 PAM – human MrgX1 positive allosteric modulation, primary screen; Q96LB2; MrgX1-HEK293, Fluo-4 calcium flux, FDSS; stronger effect = higher value; B-score at 10 µM; 0.63% of 310,000 active;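 active = plate-corrected calcium response at least 3 library SD above typical, normal starting fluorescence, not activating the receptor alone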;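 also: compound read alongside a low EC10 to EC30 dose of BAM8-22 agonist; peak minus trough fluorescence over baseline measured at the second addition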
MrgX1 antagonist – blocks BAM8-22 activation of human MrgX1 receptor. Q96LB2. MRGX1-HEK293 calcium flux, Fluo-4, BAM8-22 antagonism; stronger effect = lower value. B-score at 10 µM. 1.3% of 310,000 active;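 active = calcium-response B-score plate-corrected more than 3 library SD below zero, starting fluorescence within 5 deviations, no agonist response on first addition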;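 also: peak minus trough fluorescence over baseline after final BAM8-22 challenge near maximal dose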
RGS4 pot – potentiators or activators of RGS4 | 0.92% of 310,000 active | HEK293 M3R/inducible RGS4, carbachol calcium flux Fluo4; stronger effect = lower value | B-score at 10 µM;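 active = B-score of the integrated calcium signal more than 4 SD below the library mean, with starting fluorescence not abnormally high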;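 also: negative B-score means reduced calcium response which marks RGS4 activation or potentiation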
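Detection: kinetic calcium fluorescence imaging with Fluo4-AM dye, 2 µM / Material: HEK293 cells with stable M3R and inducible RGS4 / Schedule: recording 10 s baseline at 1 Hz, 100 s post-agonist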
MrgX1 ag confirm – reconfirmed activator of human MrgX1 receptor signaling | shares compounds with MrgX1 ag | MrgX1-HEK293, Fluo-4 calcium fluorescence, FDSS | activation, % at 10 µM | 78% of 600 active | AID 602412;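 active = calcium signal rise, corrected for plate position, at least 3 library SD high, with starting brightness within 5 such deviations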; also: reference of the scale not given here
HEK293 Ca flux – activity in parental HEK293 cells lacking MrgX1; Fluo-4 calcium fluorescence, FDSS; shares compounds with MrgX1 antagonist; 2% of 4,000 active; fluorescence ratio F(max-min)/F0 at 10 µM;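 active = duplicate-averaged calcium fluorescence ratio at least three times the standard deviation of buffer wells, a nonspecific response in parental cells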
HEK293 Ca counter – activity in parental HEK293 cells without MrgX1. shares compounds with MrgX1 antagonist. parental HEK293 calcium flux, Fluo-4 fluorescence ratio; stronger effect = higher value. fluorescence ratio F(max-min)/F0 at 10 µM. 0.4% of 4,000 active;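 active = calcium fluorescence ratio, averaged over duplicates, at least 3 SD of the buffer-well ratio, meaning a nonspecific response in receptor-free cells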;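 also: untransfected parental HEK293 lacking MrgX1 used as counterscreen for MrgX1 allosteric activators; fluorescence change taken during the second addition on a kinetic imager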
HEK293 Ca cntr2 – activity in parental HEK293 cells lacking MrgX1 receptor; shares compounds with MrgX1 antagonist; Fluo-4 calcium fluorescence (FDSS); stronger effect = higher value; fluorescence ratio F(max-min)/F0 at 10 µM; 8.7% of 4,000 active; AID 624115;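 active = calcium fluorescence ratio at least three times the spread of buffer wells, meaning a non-specific response in parental cells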
An asterisk follows results filed as active; i = inactive; nt = no result given.

SMILES	RGS4 inh	MrgX1 ag	MrgX1 PAM	MrgX1 antagonist	RGS4 pot	MrgX1 ag confirm	HEK293 Ca flux	HEK293 Ca counter	HEK293 Ca cntr2
CCc1ccc(CN2CCC(Oc3ccc(C(=O)N4CCCC4)cc3)CC2)cc1	i	i	i	i	i	nt	nt	nt	nt
Cc1cccc2c1ncc1c(=O)n(-c3ccccc3)[nH]c12	i	i	i	i	i	nt	nt	nt	nt
CC(=O)c1c(C)n(CC(=O)NCc2ccco2)c2ccccc12	i	i	i	i	i	nt	nt	nt	nt
CCCOc1ccc(C(=O)NNC(=S)NC(=O)c2cccs2)cc1	i	110*	i	i	-8.6*	496%*	i	i	104*
O=C(Nc1ccccc1C(=O)N1CCN(Cc2ccccc2)CC1)c1ccccc1	i	i	i	i	i	nt	nt	nt	nt
Nc1ccc(-n2cnc3cc([N+](=O)[O-])ccc32)cc1	i	i	i	i	i	nt	nt	nt	nt
COc1cc(-c2cc(OC)c3c(C)oc(C)c3c(=O)c2)ccc1O	i	30*	i	i	i	175%*	i	i	i
O=S(=O)(Nc1c(O)ccc2ccccc12)c1ccc(F)cc1	i	40*	i	i	i	81%*	i	i	i
CN1c2ccccc2C(O)=C(C(=O)Nc2ccccc2)S1(=O)=O	i	41*	i	i	i	i	i	i	i
COc1ccc(N(Cc2cc3ccc(C)cc3[nH]c2=O)C(=O)C2CCCO2)cc1 (stereo not given)	i	i	i	i	i	nt	nt	nt	nt
O=C1COc2ccc(C(=O)CSc3nnc(Cc4cccs4)n3-c3ccccc3)cc2N1	i	27*	i	i	i	175%*	i	i	i
CCOc1ccc(Br)cc1S(=O)(=O)Nc1ncn[nH]1	i	32*	i	i	i	i	i	i	i
Nc1c(C(=O)c2ccccc2)sc2snc(SCC(=O)c3ccccc3)c12	i	32*	i	i	i	225%*	0.41*	i	55*
O=C(COC(=O)c1nc(Cl)ccc1Cl)Nc1ccc2c(c1)OCO2	i	28*	i	i	i	i	i	i	i
Nc1c(C(=O)c2ccc(Cl)cc2)sc2nsc(SCCN3CCOCC3)c12	i	39*	i	i	i	i	0.48*	i	104*
Cc1ccc(S(=O)(=O)/N=C(/Nc2ccc3[nH]c(=O)[nH]c3c2)c2ccc(F)cc2)cc1	i	i	i	i	i	nt	nt	nt	nt
Cc1ccc(NC(=O)CN(C)C(=O)c2ccc(Cl)nc2)cc1	i	i	i	i	i	nt	nt	nt	nt
Cc1ccc2oc(=O)c3cc(C(=O)NCCCN4CCCCCC4)sc3c2c1	i	i	i	i	i	nt	nt	nt	nt
O=S(=O)(NCc1cn2ccsc2n1)c1cccs1	i	i	i	i	i	nt	nt	nt	nt
O=C(Nc1nccs1)c1ccc(Br)s1	i	i	i	i	i	nt	nt	nt	nt
Cc1occc1-c1nnc(SCC(=O)N2CCc3ccccc32)o1	i	37*	i	i	i	207%*	i	i	i
CCOc1ccc(NC2=NCC(=O)N2CCc2ccccc2)cc1	i	27*	i	i	i	122%*	i	i	i
COc1cccc(NC(=O)C2CCCN2C(=O)Nc2ccccc2)c1 (stereo not given)	i	i	i	i	i	nt	nt	nt	nt
COc1ccc2nc(NC(=O)C3CCN(C(=O)c4ccco4)CC3)sc2c1	i	i	i	i	i	nt	nt	nt	nt
Cc1cccc(C(=O)NC(=S)NNC(=O)Cc2ccccc2)c1	i	119*	i	i	i	638%*	i	i	137*
